Tests used:
[1] = test system: HT-29; test: Antiproliferative activity against HT29 cells; type: functional, cell-based; conditions: Homo sapiens
[2] = test system: MCF7; test: Antiproliferative activity against MCF7 cells; type: functional, cell-based; conditions: Homo sapiens
[3] = Stability in phosphate buffer; type: physicochemical
[4] = target: Prostaglandin G/H synthase 1 (Homo sapiens) (UniProt P23219); test: Inhibition of COX1 by human platelet assay; design: concentration or dose not given beside the values; conditions: concentration not given here
Chain of Prostaglandin G/H synthase 1 (Homo sapiens) (P23219 whole entry): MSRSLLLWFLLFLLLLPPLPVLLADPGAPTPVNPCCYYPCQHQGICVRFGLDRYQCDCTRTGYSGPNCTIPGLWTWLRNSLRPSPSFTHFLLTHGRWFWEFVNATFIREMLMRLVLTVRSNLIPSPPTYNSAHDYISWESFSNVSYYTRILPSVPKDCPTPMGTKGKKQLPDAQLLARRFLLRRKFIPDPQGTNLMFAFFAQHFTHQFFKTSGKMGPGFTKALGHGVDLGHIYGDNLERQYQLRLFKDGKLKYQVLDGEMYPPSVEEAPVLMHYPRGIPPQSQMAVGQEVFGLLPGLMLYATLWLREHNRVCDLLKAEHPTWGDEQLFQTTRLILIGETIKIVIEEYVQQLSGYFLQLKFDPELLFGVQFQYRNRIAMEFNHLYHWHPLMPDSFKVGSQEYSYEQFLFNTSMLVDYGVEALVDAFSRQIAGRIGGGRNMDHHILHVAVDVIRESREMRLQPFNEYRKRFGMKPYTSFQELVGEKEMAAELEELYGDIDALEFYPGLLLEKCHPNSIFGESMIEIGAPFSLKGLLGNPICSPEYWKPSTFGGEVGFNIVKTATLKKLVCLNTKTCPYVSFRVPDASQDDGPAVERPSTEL
Procedure, shortened: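 Enzyme activities measured in human platelets incubated for 60 min in buffer solution at 37 °C. 12-LOX activity was read out as formation of 12(S)-HETE. COX-1 activity was read out as formation of its eicosanoid product.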

[5] = test system: Arachidonate 12-lipoxygenase, platelet type (Homo sapiens); test: Inhibition of LOX12 by human platelet assay; design: concentration or dose not given beside the values; conditions: concentration not given here

Row | Compound | IC50 [1] [µM] | IC50 [2] [µM] | Stability [3] | inhibition [4] [%] | inhibition [5] [%]
1 | CC(=O)OCC(OC(C)=O)C(OC(C)=O)C(Cn1c2nc(=O)n(COC(=O)C(C)c3ccc(CC(C)C)cc3)c(=O)c-2nc2cc(C)c(C)cc21)OC(C)=O (stereo not drawn) | 12.1 | 12.3 | Stable | 15 | < 11
2 | CC(=O)OCC(OC(C)=O)C(OC(C)=O)C(Cn1c2nc(=O)n(CCCCCOC(=O)C(C)c3ccc(CC(C)C)cc3)c(=O)c-2nc2cc(C)c(C)cc21)OC(C)=O (stereo not drawn) | 13.1 | 9.5 | Stable | 43 | < 11
3 | CC(=O)OCC(OC(C)=O)C(OC(C)=O)C(Cn1c2nc(=O)n(CCOC(=O)C(C)c3ccc(CC(C)C)cc3)c(=O)c-2nc2cc(C)c(C)cc21)OC(C)=O (stereo not drawn) | 12.7 | 14.9 | Stable | 15 | < 11
4 | O=c1[nH]cc(F)c(=O)[nH]1 [FLUOROURACIL] | 7.3 |  |  |  | 
5 | CC(=O)OCC(OC(C)=O)C(OC(C)=O)C(Cn1c2nc(=O)[nH]c(=O)c-2nc2cc(C)c(C)cc21)OC(C)=O (stereo not drawn) | 90.9 | 53.4 |  |  | 
6 | CC(=O)OCC(OC(C)=O)C(OC(C)=O)C(Cn1c2nc(=O)n(CCO)c(=O)c-2nc2cc(C)c(C)cc21)OC(C)=O (stereo not drawn) | > 100 | > 100 |  |  | 
7 | CC(C)Cc1ccc([C@H](C)C(=O)O)cc1 [DEXIBUPROFEN] | > 1000 | 795 |  | 90 | 
8 | CC(=O)OCC(OC(C)=O)C(OC(C)=O)C(Cn1c2nc(=O)n(CCCCOC(=O)C(C)c3ccc(CC(C)C)cc3)c(=O)c-2nc2cc(C)c(C)cc21)OC(C)=O (stereo not drawn) | 10.5 | 9.5 | Stable | 37 | < 11
9 | CC(=O)OCC(OC(C)=O)C(OC(C)=O)C(Cn1c2nc(=O)n(CCCOC(=O)C(C)c3ccc(CC(C)C)cc3)c(=O)c-2nc2cc(C)c(C)cc21)OC(C)=O (stereo not drawn) | 9.3 | 7.8 | Stable | 15 | < 11

— ChEMBL document CHEMBL1146294 (Bioorg Med Chem Lett, 2007)
